Assay results published in article PMC5312682 (Journal of neurochemistry, 2017).

Columns and labels:
microglia = conditions: induced by fragments of amyloid beta; ref Behensky et al. 2013; cited from earlier work
[1] = test system: neural progenitor cells derived from adult rat brain; conditions: ref Liu et al. 2009; cited from earlier work
[2] = target: CNS-relevant targets, including opioid, adrenergic, nACR, mAChR, and NMDA receptors, neurotransmitter transporters and ion channels; experiment: Off-target binding, CNS-relevant targets; conditions: read-out: off-target affinity Ki; most CNS-relevant targets; Supplemental table 2
Sig2R = conditions: read-out: Ki Sig2R; ref Sahn et al. 2016; cited from earlier work
[3] = test system: Thy1-hAPP^Lond/Swe+ mice and WT littermates; experiment: Morris Water Maze; type: in vivo, mouse
In short: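 Dose-response cohort: APPLond/Swe+ and WT littermates aged 6.7 months, given 3, 10 or 30 mg/kg SC daily for 60 days (n=4–5 per group). MWM started after 35 days of dosing, with hidden-platform learning followed by reversal-learning hidden-platform trials. Mice floating extensively or unable to swim were excluded. Analysis used repeated-measures ANOVA with Dunnett's or one-way ANOVA with Fisher's LSD; mean ±SEM.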

[4] = test system: Thy1-hAPP^Lond/Swe+ mice and WT littermates; type: in vivo, mouse
In short: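 APPLond/Swe+ and WT littermates, single-housed on a reverse light cycle, balanced for body weight and pre-dose locomotor activity. Dosing was 10 mg/kg SC once daily in late afternoon for 64 days, started at 4.5 months of age. Activity chamber was run first in the behavioural battery, during the active cycle. After behavioural testing, blood and organs were collected at sacrifice for blood chemistry and histopathology.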

Aβ = Aβ pathology; type: in vivo, mouse; conditions: APP^Lond/Swe+ mice, 10 mg/kg/d chronic
In short: (§1)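 After behavioural testing at the end of chronic daily SC dosing, APPLond/Swe+ and WT mice were perfused with PBS and brains collected. Brains were bisected sagittally: one half was frozen at −80°C, and the other was fixed overnight in 4% formalin, then kept at 4°C in 30% sucrose until processing.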

IL1β = experiment: qRT-PCR of inflammatory markers in cortical tissue; type: in vivo, mouse; conditions: APP^Lond/Swe+ mice, dose-response cohort
PK study in mice = type: in vivo, C57Bl/6J mice; conditions: mouse; for bioavailability: AUC(0-3h) vs intravenous
[5] = test system: human SK-N-SH neuroblastoma cells; experiment: Intracellular calcium assay; type: cell-based; conditions: for calcium response: compound alone
[6] = test system: transgenic SC_APP C. elegans; experiment: C. elegans neurotoxicity assay; type: in vivo
synaptophysin, iba1 = experiment: Synaptophysin and iba1 immunohistochemistry in brain; type: in vivo, mouse
In short: as §1

[7] = test system: Thy1-hAPP^Lond/Swe+ mice and WT littermates; experiment: Y-maze test; type: in vivo, mouse
In short: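 Y-maze spontaneous alternation and total arm entries in APPLond/Swe+ and WT littermates dosed SC daily, tested during the active cycle in balanced morning and afternoon sessions. Chronic study: 10 mg/kg, tested after 50 days of dosing. Dose-response study: 3, 10 or 30 mg/kg for 60 days. Alternation was compared with a 50% theoretical mean by one-sample t-test; mean ±SEM.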

[8] = test system: Thy1-hAPP^Lond/Swe+ mice and WT littermates; experiment: Sociability / social discrimination test; type: in vivo, mouse; conditions: for sociability test: preference mouse cup vs empty cup: 10 mg/kg/d SC, after 35 days of dosing
In short: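 APPLond/Swe+ and WT littermates dosed SC daily in late afternoon; on test days, dosing followed testing. Chronic study: 10 mg/kg for 64 days from 4.5 months; sociability measured as exploration of a cup holding a C57Bl/6 mouse vs an empty cup. Dose-response study: 3, 10 or 30 mg/kg from 6.7 months; social discrimination of novel vs familiar mouse after 30 days of dosing, by t-test.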

Compound: CCOc1ccc2nc(SCCN3CCOCC3)[nH]c2c1 [afobazole]
- neurotoxic microglia stimulation and apoptosis (microglia): reduces neurotoxic microglia stimulation and apoptosis

Compound: CC(=O)[C@H]1CC[C@H]2[C@@H]3CCC4=CC(=O)CC[C@]4(C)[C@H]3CC[C@]12C [progesterone]
- neurogenic and neuroprotective effects [1]: exerts neurogenic and neuroprotective effects

Compound: CN1CCN(c2ccc3c(c2)[C@H]2C[C@@H]3CCN2C(=O)OCc2ccccc2)CC1 [SAS-0132]
- Ki [2]: 500 to 10000 nM
- Ki (Sig2R): 90 nM
- MWM hidden platform learning phase ([3]; APP^Lond/Swe+ mice): had no effect on the cognitive functions
- MWM reversal learning trials ([3]; APP^Lond/Swe+ mice): no significant effects of SAS-0132 treatment
- MWM reversal learning probe trial: target quadrant preference ([3]; APP^Lond/Swe+ mice, 10 mg/kg): showed target quadrant preference
- MWM reversal learning: escape latency vs vehicle ([3]; APP^Lond/Swe+ mice, 3 and 10 mg/kg): non-significant decreased escape latency
- MWM probe trial: target quadrant preference ([3]; WT mice, 3 mg/kg): showed a clear preference for the target quadrant
- MWM reversal probe trial: target quadrant preference ([3]; WT mice, 3 mg/kg): all WT groups showed target quadrant preference with the exception of the 3 mg/kg dose group
- MWM hidden platform learning: escape latency ([3]; WT mice, 3 and 30 mg/kg, started after 35 days of dosing): found the escape platform faster than the vehicle-treated WT mice
- MWM reversal learning day 2: escape latency ([3]; WT mice, 10 and 30 mg/kg): found the escape platform faster than WT mice treated with vehicle
- MWM reversal learning probe trial: target quadrant preference ([3]; WT mice, 10 and 30 mg/kg): demonstrated recall and showed target quadrant preference
- blood chemistry and histopathology ([4]; WT mice, 10 mg/kg/d for 64 days, Supplemental tables 3-4): no signs of SAS- 0132 induced toxicity
- locomotor activity in activity chamber vs vehicle ([4]; after 24 days of treatment): not significantly different
- general health of treated animals ([4]; both chronic daily dosing studies, 3-30 mg/kg/d, 60-64 days): remained healthy and exhibited no detectable abnormalities
- intracellular Aβ immunoreactivity (cortex, hippocampus, amygdala) (Aβ): does not affect levels of intracellular Aβ
- soluble and insoluble Aβ40 and Aβ42 (ELISA) vs vehicle (Aβ): no significant difference
- IL1β mRNA expression (IL1β): decreased the expression of the inflammatory cytokine IL1β
- plasma levels (PK study in mice; 10 mg/kg IV, SC and PO, up to 3 h post-administration): Detectable levels
- bioavailability (PK study in mice; 10 mg/kg oral): 7%
- brain concentration (PK study in mice; 10 mg/kg subcutaneous, 3 h post-administration): 3.8 µM
- bioavailability (PK study in mice; 10 mg/kg subcutaneous): 45%
- concentration in brain homogenates (PK study in mice; 24 h after single 10 mg/kg subcutaneous injection): 1.6 ng/g
- effects on intracellular Ca2+ compared with DKR-1051 ([5]; 100 µM): weaker than the effects of DKR-1051
- effect on calcium response induced by DKR-1051 (100 µM) ([5]; SAS-0132 applied before DKR-1051, lower concentrations (0.1-30 µM)): significantly attenuated the DKR-0151-induced calcium response
- calcium response ([5]; 100 µM): significant increases in intracellular Ca^2+
- calcium response ([5]; concentrations up to 30 µM): fails to produce a significant calcium response
- neurodegeneration of VC4 and VC5 neurons vs vehicle ([6]; 200 µM, 5-day treatment, day 5 of adulthood, SC_APP worms, p < 0.01): decreased neurodegeneration
- neuroprotection in animals with vem-1 (PGRMC1) knocked-down by RNAi ([6]; 200 µM, SC_APP worms, vem-1 RNAi co-treatment): provided no further neuroprotection
- functional classification at Sig2R/PGRMC1 ([6]; from C. elegans data compared with vem-1 null mutations): Sig2R/PGRMC1 antagonists
- synaptophysin immunoreactivity, CA3 (synapse loss) (synaptophysin, iba1; APP^Lond/Swe+ mice, 10 mg/kg/d chronic): did not alter the extent of synapse loss
- iba1 immunoreactivity (synaptophysin, iba1; WT or APP^Lond/Swe+ mice, chronic daily dosing study): no drug-related effects
- Y-maze total arm entries ([7]; WT and APP^Lond/Swe+ mice, 10 mg/kg/d, chronic daily dosing study): not different among the four groups
- Y-maze spontaneous alternation ([7]; dose-response study, WT and APP^Lond/Swe+ mice, 30 mg/kg): showed impaired spontaneous alternation behavior
- Y-maze spontaneous alternation ([7]; dose-response study, WT mice, 30 mg/kg): showed impaired alternation behavior
- Y-maze spontaneous alternation ([7]; dose-response study, WT mice, 3 and 10 mg/kg): did not affect their performance
- Y-maze total arm entries ([7]; dose-response study, all groups): not different among groups
- sociability test: preference mouse cup vs empty cup ([8]; APP^Lond/Swe+ mice, p < 0.05): showed a distinct preference for the cup containing a mouse over the empty cup
- sociability test: preference mouse cup vs empty cup ([8]; WT mice): not significantly altered
- sociability ([8]; dose-response study, 30 mg/kg): did not impair sociability
- social discrimination: novel vs familiar mouse ([8]; dose-response study, APP^Lond/Swe+ mice, 3 mg/kg): showed a significant preference for a novel mouse over a familiar one
